In ChEMBL document CHEMBL1123982, “Syntheses and adrenergic activities of ring-fluorinated epinephrines” (J Med Chem, 1988):

Experiments:
[1] = target: T1, Adrenergic receptor alpha-2 (Homo sapiens, UniProt P08913+P18825+P18089); assay: Binding affinity against alpha 2-Adrenergic receptor in guinea pig cerebral cortical membranes by displacement of [3H]clonidine; parameters: species or system Cavia porcellus; details: target entry is the homologue from another species
T1 sequence (P08913 whole entry): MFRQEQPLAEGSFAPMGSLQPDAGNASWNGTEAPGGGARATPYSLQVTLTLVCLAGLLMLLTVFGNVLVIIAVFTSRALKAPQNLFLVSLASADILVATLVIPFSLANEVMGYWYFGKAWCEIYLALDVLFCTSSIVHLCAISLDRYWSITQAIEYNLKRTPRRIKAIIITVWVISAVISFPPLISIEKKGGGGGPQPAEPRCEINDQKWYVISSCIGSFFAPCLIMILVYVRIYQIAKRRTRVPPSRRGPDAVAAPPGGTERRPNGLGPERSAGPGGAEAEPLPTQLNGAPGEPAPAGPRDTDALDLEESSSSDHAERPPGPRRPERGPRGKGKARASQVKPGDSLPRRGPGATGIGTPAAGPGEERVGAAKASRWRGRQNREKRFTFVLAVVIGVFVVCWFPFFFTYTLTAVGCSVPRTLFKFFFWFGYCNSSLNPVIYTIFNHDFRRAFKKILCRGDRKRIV
T1 sequence (P18825 whole entry): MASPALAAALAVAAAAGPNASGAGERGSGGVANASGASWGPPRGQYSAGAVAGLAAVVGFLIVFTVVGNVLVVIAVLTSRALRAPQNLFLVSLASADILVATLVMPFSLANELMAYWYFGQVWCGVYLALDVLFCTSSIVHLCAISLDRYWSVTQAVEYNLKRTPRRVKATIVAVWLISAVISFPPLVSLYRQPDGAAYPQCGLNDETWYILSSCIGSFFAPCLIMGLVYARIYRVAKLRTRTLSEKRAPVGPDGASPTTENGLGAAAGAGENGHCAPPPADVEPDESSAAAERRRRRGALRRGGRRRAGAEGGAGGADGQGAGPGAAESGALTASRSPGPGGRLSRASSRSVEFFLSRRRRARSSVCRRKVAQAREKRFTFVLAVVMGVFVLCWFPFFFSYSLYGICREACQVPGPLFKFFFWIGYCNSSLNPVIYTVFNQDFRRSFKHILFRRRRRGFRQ
T1 sequence (P18089 whole entry): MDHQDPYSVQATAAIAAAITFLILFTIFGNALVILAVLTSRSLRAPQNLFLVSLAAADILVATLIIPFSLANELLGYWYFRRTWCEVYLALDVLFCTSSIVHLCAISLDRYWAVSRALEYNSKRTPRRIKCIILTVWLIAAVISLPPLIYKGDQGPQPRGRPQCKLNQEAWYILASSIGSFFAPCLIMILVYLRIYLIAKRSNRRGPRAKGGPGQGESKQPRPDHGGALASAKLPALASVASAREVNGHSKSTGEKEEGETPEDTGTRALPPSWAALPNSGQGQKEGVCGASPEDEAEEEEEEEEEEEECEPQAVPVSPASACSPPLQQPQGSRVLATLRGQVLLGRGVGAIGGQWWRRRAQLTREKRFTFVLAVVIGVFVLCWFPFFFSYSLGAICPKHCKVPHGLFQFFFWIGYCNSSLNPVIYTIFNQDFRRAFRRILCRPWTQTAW
How it was run: (§1)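 Nonspecific binding defined with 10 μM clonidine. Points in triplicate, reported as percent of control; experiment repeated three times.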

Adrenergic receptor beta = Adrenergic receptor beta (Rattus norvegicus, UniProt P18090+P10608+P26255); assay: Agonistic potency at beta adrenergic receptor for the stimulation of accumulation of cyclic AMP in cultured C6 glioma cells; assay type: functional, cell-based
How it was run: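 C6 glioma cells subcultured the day before and washed in HEPES-buffered saline (pH 7.4). Preincubated 10 min with 30 μM rolipram, then agonist for 10 min. Stopped with 0.1 M HCl. cAMP measured by commercial kit. Adjusted EC50 is taken from dose-response curves.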

[2] = target: Beta-1 adrenergic receptor (Cavia porcellus, UniProt B0FL73); assay: Agonistic potency at beta-1 adrenergic receptor for the percent maximal increase in contraction rate of isolated guinea pig atria; assay type: functional
How it was run: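 Isolated guinea pig atria, giving percent of maximal rate increase for four individual preparations.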

[3] = target: T1, Adrenergic receptor alpha-2; assay: Agonistic potency at alpha 2-Adrenergic receptor for inhibition of 10 uM forskolin-elicited stimulation of adenylate cyclase in human platelet membranes; assay type: functional, cell membranes
How it was run: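 Human platelet membranes (10–15 μg protein/tube) added to medium preincubated 5 min at 37 °C: 0.1 mM [α-32P]ATP, 0.1 mM cAMP, adenosine deaminase, 0.1 mM rolipram, 0.2 mM EGTA, creatine phosphate/kinase, BSA, 1 μM GTP, 10 μM forskolin, 1 mM MgCl2, 50 mM Tris-HCl pH 7.4. Stopped with zinc acetate/Na2CO3. Product is cAMP (pmol/min/mg), triplicate points. Adjusted EC50 is taken from dose-response curves.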

[4] = target: Beta-1 adrenergic receptor (Rattus norvegicus) (UniProt P18090); assay: Binding affinity against beta-1 adrenergic receptor in rat cerebral cortical membranes by displacement of Dihydro-[3H]-alprenolol
[5] = target: T1, Adrenergic receptor alpha-2; assay: Binding affinity against alpha-2 adrenergic receptor in guinea pig cerebral cortical membranes by displacement of [3H]clonidine; parameters: species or system Cavia porcellus; details: target entry is the homologue from another species; how it was run: as §1

Beta-1 adrenergic receptor (Rattus norvegicus), sequence (P18090 whole entry, looked up): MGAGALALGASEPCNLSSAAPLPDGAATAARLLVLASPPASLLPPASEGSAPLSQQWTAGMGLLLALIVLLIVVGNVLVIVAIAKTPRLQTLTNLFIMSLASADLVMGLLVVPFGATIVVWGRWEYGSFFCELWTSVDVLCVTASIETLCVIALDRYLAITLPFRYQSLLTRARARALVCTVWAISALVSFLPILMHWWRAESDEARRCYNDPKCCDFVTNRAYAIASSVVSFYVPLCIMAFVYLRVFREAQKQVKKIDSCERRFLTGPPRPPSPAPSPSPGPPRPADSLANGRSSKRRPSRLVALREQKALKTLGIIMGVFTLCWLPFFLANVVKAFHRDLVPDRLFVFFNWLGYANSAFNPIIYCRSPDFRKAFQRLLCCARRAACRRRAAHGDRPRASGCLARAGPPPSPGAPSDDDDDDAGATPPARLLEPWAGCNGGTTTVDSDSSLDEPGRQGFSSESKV
Beta-1 adrenergic receptor, sequence (B0FL73 whole entry): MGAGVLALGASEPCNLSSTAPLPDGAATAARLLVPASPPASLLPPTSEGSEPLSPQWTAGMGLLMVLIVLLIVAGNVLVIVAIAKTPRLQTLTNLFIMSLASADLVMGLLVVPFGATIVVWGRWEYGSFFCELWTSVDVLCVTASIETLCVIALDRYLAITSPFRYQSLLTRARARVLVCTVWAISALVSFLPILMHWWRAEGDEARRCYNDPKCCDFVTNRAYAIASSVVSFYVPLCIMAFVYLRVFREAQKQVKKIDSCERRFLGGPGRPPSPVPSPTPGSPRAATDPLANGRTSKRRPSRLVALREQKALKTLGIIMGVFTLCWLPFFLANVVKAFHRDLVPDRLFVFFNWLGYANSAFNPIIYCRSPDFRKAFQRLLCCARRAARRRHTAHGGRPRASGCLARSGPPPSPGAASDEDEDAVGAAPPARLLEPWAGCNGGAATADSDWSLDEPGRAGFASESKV

| Compound | Ki [1] [µM] | EC50 (Adrenergic receptor beta) [µM] | EC50 [2] [µM] | EC50 [3] [µM] | Ki [4] [µM] | Ki [5] [µM] |
| --- | --- | --- | --- | --- | --- | --- |
| NCC(O)c1ccc(O)c(O)c1F (stereo not given) | 0.7 | – | – | – | – | – |
| CNCC(O)c1cc(O)c(O)cc1F (stereo not given) | 0.009 | > 1.5 | > 1.5 | 0.1 | 63 | – |
| CNCC(O)c1ccc(O)c(O)c1F (stereo not given) | – | – | – | > 5 | – | 0.066 |
| CNC[C@H](O)c1ccc(O)c(O)c1 [EPINEPHRINE] | – | – | 0.26 | – | 3 | – |
